One assay is filed under the species Rattus norvegicus. The assay is described as follows: Inhibition of lipid peroxidation in rat liver microsomes at 1 uM. It is filed as functional.
Assay [1] concerns the target T1, Polyunsaturated fatty acid 5-lipoxygenase (Rattus norvegicus, UniProt P12527).
T1 sequence (P12527 whole entry): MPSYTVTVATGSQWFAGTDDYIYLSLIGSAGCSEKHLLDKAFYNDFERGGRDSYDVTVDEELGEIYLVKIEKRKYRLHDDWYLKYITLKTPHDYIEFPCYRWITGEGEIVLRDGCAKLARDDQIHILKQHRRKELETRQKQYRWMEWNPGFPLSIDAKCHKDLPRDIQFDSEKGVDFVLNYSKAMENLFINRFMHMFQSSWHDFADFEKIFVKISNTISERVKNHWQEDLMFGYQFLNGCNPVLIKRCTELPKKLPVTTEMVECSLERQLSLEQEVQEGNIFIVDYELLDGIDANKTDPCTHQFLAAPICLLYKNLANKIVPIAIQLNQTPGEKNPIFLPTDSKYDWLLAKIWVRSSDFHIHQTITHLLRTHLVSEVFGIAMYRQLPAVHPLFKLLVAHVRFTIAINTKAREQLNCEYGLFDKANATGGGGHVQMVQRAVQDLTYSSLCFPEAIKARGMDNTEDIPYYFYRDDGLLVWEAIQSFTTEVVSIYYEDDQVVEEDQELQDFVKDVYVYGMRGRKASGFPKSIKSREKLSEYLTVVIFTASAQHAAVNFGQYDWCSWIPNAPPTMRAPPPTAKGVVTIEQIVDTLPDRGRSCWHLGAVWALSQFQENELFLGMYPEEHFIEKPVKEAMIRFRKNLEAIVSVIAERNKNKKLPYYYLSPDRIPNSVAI
The assay is described as follows: In vitro inhibition against 5-lipoxygenase in RBL-1 cells was determined. Type of assay: cell-based.

Assay [2] addresses Prostaglandin G/H synthase 1 (Ovis aries) (UniProt P05979). Put plainly: Inhibition of Prostaglandin G/H synthase activity in sheep seminal vesicle was determined 100 uM.
For assay [3] the target is unchanged. The assay is described as above. The source holds these as a separate data set.
Assay [4] is described as follows: Inhibition of Prostaglandin G/H synthase activity in sheep seminal vesicle was determined. It is filed as tissue-based, Ovis aries. An outline of the steps: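 Sheep seminal vesicle microsomes (32 μg protein) were incubated with [14C]arachidonic acid (0.1 μCi/mL) in pH 7.4 phosphate buffer containing glutathione, epinephrine and EDTA for 10 min at 37 °C. Substrate was removed by two hexane/EtOAc extractions, and aqueous-phase radioactivity was counted by scintillation.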

A further assay concerns Mus musculus. Put plainly: Inhibition of arachidonic acid induced mouse ear edema at 30 ug/ear. It is filed as functional. An outline of the steps:
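Male ICR mice (25–28 g), 4–8 per group, received the compound topically in acetone, then 1 mg arachidonic acid on the inner surface of one ear. After 1 h, swelling was taken as the weight difference between challenged and unchallenged ears. Inhibition = (C−T)/C × 100; mean ± SE; Student's t test.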

The target of assay [5] is Prostaglandin G/H synthase 1 (Ovis aries) (UniProt P05979). The assay is described as follows: Inhibition of Prostaglandin G/H synthase activity in sheep seminal vesicle was determined. Further details: concentration or dose not given beside the values. To be noted: concentration not given here.
For assay [6] the target is unchanged. The assay is described as follows: Inhibition of Prostaglandin G/H synthase activity in sheep seminal vesicle was determined at 100 uM.

Prostaglandin G/H synthase 1 (Ovis aries), sequence (P05979 whole entry, looked up): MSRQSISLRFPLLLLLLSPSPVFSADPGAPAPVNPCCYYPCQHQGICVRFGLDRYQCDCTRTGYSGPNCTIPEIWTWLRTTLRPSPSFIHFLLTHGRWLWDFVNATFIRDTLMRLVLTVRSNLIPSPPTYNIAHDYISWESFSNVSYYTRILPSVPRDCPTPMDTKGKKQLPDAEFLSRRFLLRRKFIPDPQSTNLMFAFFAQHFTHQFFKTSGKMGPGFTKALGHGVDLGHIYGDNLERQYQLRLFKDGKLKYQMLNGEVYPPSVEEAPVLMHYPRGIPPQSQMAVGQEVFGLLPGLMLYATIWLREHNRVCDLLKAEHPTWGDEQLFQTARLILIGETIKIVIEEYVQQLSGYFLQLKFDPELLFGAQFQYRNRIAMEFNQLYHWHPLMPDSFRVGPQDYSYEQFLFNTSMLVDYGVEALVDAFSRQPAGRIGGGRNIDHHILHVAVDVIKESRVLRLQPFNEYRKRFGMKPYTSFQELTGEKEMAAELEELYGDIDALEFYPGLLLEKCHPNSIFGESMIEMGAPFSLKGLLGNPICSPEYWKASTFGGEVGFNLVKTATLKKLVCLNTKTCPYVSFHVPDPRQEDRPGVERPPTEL

The term inhibition denotes the change of the read-out against control, counted positive when it falls. What is called IC50 is the concentration that gives 50% inhibition. `O=C(/C=C/c1ccc(O)c(O)c1)c1c(O)cc(O)cc1O` [3,4,2',4',6'-PENTAHYDROXYCHALCONE]: the figures for the inhibition (in the assay listed under Rattus norvegicus; in assay [2]) were 18% and 11%, respectively. This compound showed a half-maximal inhibitory concentration (IC50) in assay [1] of 0.14 µM.
For `COc1cc(/C=C/C(=O)c2ccccc2O)ccc1O`, the inhibition in the assay listed under Rattus norvegicus came out at 14%. Besides, the half-maximal inhibitory concentration (IC50) in assay [3] is 63 µM.
As for `COc1cc(/C=C/C(=O)c2ccc(Cl)cc2)ccc1O`, the values for the IC50 in assay [1] and in assay [4] were 8.9 µM and 41 µM, respectively.
One may read the Inhibition as the change of the read-out against control, counted positive when it falls. Regarding `CCOc1ccc(OCC)c(C(=O)/C=C/c2ccc(O)c(O)c2)c1`, the Inhibition with Mus musculus is -18%. For the same compound, the IC50 in assay [1] was found to be 0.0024 µM; in assay [4] it was 24 µM.
Regarding `O=C(/C=C/c1ccc(O)cc1)c1c(O)cc(O)cc1O`, the values for the inhibition (in assay [5]; in the assay filed under Rattus norvegicus) were 3.1% and 8%, respectively.
With `O=C(/C=C/c1ccccc1)c1c(O)cc(O)cc1O` [2',4',6-TRIHYDROXYCHALCONE], the values for the inhibition (in assay [5]; in the assay listed under Rattus norvegicus) were 6.9% and 9%, respectively.
As for `O=C(/C=C/c1ccc(O)c(O)c1)c1ccccc1Cl`, the concentration for half-maximal inhibition (IC50) in assay [3] was 71 µM; in assay [1], 0.092 µM.
Turning to `COc1cccc(OC)c1C(=O)/C=C/c1ccc(O)c(O)c1`, the inhibition in assay [6] was found to be 15%. Inhibition in assay [1] was half-maximal at 0.37 µM (IC50).
`O=C(/C=C/c1ccc(O)c(O)c1)c1ccc(O)cc1O` [BUTEIN]: the inhibition in the assay filed under Rattus norvegicus is 40%. The 50% inhibitory concentration (IC50) is 120 µM in assay [3] and 0.0046 µM in assay [1].
Consider `COc1ccc(OC)c(C(=O)/C=C/c2ccc(O)c(O)c2)c1`, for which the IC50 in assay [4] worked out at 9.2 µM.
`O=C(/C=C/c1ccc(O)c(O)c1)c1cc(O)ccc1O`: the IC50 was 0.064 µM in assay [1] and 170 µM in assay [4].
The matching figures for `Cc1cccc(C(=O)/C=C/c2ccc(O)c(O)c2)c1`: 0.027 µM and 71 µM.
The matching figures for `Cc1ccc(C(=O)/C=C/c2ccc(O)c(O)c2)cc1`: 0.076 µM and 210 µM.
Turning to `COc1ccc(C(=O)/C=C/c2ccc(O)c(O)c2)c(O)c1` [CALYTHROPSIN], the IC50 in assay [4] amounted to 65 µM.
Take `O=C(/C=C/c1ccc(O)c(O)c1)c1ccccc1O`: in the assay listed under Rattus norvegicus, the inhibition is 45%. The figures for the IC50 in assay [3] and in assay [1] were 44 µM and 0.023 µM, respectively.
As to `O=C(/C=C/c1ccc(O)cc1)c1ccc(O)cc1O` [ISOLIQUIRITIGENIN], in the assay filed under Rattus norvegicus, the inhibition amounted to 9%. Besides, in assay [1], the IC50 amounted to 35 µM.
Turning to `O=C(/C=C/c1ccc(O)c(O)c1)c1cccc(O)c1`, the inhibition in the assay filed under Rattus norvegicus was found to be 24%. The IC50 in assay [1] is 0.0042 µM; in assay [4], 140 µM.
For the compound `O=C(/C=C/c1ccccc1)c1ccc(O)cc1`, the inhibition is 5% in the assay filed under Rattus norvegicus and 20% in assay [2].
In the case of `O=C(/C=C/c1ccc(O)c(O)c1)c1ccccc1`, the inhibition in the assay listed under Rattus norvegicus worked out at 44%. The IC50 was 0.043 µM in assay [1] and 34 µM in assay [4].
Take `CC(C)c1ccc(O)c(C(=O)/C=C/c2ccc(O)c(O)c2)c1`: the Inhibition in the assay on Mus musculus is 16%. The IC50 in assay [1] was found to be 0.004 µM; in assay [4], 37 µM.
Take `CCOc1ccc(OC)cc1C(=O)/C=C/c1ccc(O)c(O)c1`: the half-maximal inhibitory concentration (IC50) in assay [1] was 0.027 µM; in assay [4] it was 2 µM.
The corresponding values for `CN(C)c1cccc(C(=O)/C=C/c2ccc(O)c(O)c2)c1` are 0.0098 µM and 41 µM.
Regarding `O=C(/C=C/c1ccc(O)c(O)c1)c1ccc(O)cc1`, in the assay filed under Rattus norvegicus, the inhibition is 36%. In addition, the IC50 in assay [4] is 320 µM.
As for `CC(C)Oc1ccc(O)c(C(=O)/C=C/c2ccc(O)c(O)c2)c1`, the figures for the IC50 in assay [1] and in assay [4] were 0.011 µM and 140 µM, respectively.
Consider `CC(Cc1ccc(O)c(O)c1)C(C)Cc1ccc(O)c(O)c1` (centres undefined) [NORDIHYDROGUAIARETIC ACID], for which inhibition in assay [4] was half-maximal at 210 µM (IC50).
For the compound `COc1ccc(OC(C)C)cc1C(=O)/C=C/c1ccc(O)c(O)c1`, in the assay on Mus musculus, the Inhibition came out at 34%. The results for the IC50 in assay [1] and in assay [4] were 0.014 µM and 60 µM, respectively.
Take `Cc1ccc(C(=O)/C=C/c2ccc(O)c(O)c2)c(C)c1`: the IC50 in assay [1] amounted to 0.017 µM; in assay [4], 41 µM.
Regarding `COc1ccc(C(=O)/C=C/c2ccc(O)c(O)c2)cc1`, the half-maximal inhibitory concentration (IC50) in assay [1] turned out to be 0.02 µM; in assay [4], 490 µM.
Regarding `O=C(/C=C/c1ccc(O)cc1)c1ccccc1O`, in the assay filed under Rattus norvegicus, the inhibition was 6%. In assay [4], this compound displayed an IC50 of 390 µM.
Regarding `O=C(/C=C/c1ccc(O)c(O)c1)c1ccccc1C(F)(F)F`, the half-inhibitory concentration (IC50) in assay [1] worked out at 0.058 µM; in assay [4], 230 µM.
`Cc1cc(C)c(C(=O)/C=C/c2ccc(O)c(O)c2)c(C)c1`: the 50% inhibitory concentration (IC50) was found to be 0.4 µM in assay [1] and 280 µM in assay [4].
With `COc1ccccc1C(=O)/C=C/c1ccc(O)c(O)c1`, the values for the half-maximal inhibitory concentration (IC50) in assay [1] and in assay [4] were 0.027 µM and 13 µM, respectively.
Regarding `Cc1ccc(C)c(C(=O)/C=C/c2ccc(O)c(O)c2)c1`, the results for the IC50 in assay [1] and in assay [4] were 0.016 µM and 44 µM, respectively.
Take `CCOc1ccc(O)c(C(=O)/C=C/c2ccc(O)c(O)c2)c1`: the Inhibition in the assay with Mus musculus was determined as 42%. Also, the results for the IC50 in assay [1] and in assay [4] were 0.0053 µM and 130 µM, respectively.
Take `COc1cccc(C(=O)/C=C/c2ccc(O)c(O)c2)c1`: the results for the half-inhibitory concentration (IC50) in assay [1] and in assay [4] were 0.0065 µM and 15 µM, respectively.
Consider `O=C(/C=C/c1ccccc1)c1ccc(O)cc1O` [2',4'-DIHYDROXYCHALCONE], for which the inhibition in the assay listed under Rattus norvegicus worked out at 5%. The compound also returned an IC50 in assay [4] of 280 µM.
On to `COc1ccc(C(=O)/C=C/c2ccc(O)c(OC)c2)cc1`, for which the inhibition in assay [5] was -7.3%; in the assay listed under Rattus norvegicus, 2.3%. This compound also showed an IC50 in assay [1] of 12 µM.
With `O=C(/C=C/c1ccc(O)c(O)c1)c1ccc([N+](=O)[O-])cc1`, the inhibition in assay [5] was 5%. Moreover, the half-inhibitory concentration (IC50) in assay [1] is 0.023 µM.
Turning to `O=C(/C=C/c1ccc(O)c(O)c1)c1ccc(Cl)cc1`, the half-inhibitory concentration (IC50) came to 0.0085 µM in assay [1] and 1400 µM in assay [4].
Turning to `COc1ccc2c(c1)c(CC(=O)O)c(C)n2C(=O)c1ccc(Cl)cc1` [INDOMETHACIN], in the assay on Mus musculus, the Inhibition stood at 4.8%. Besides, half-maximal inhibition in assay [4] (IC50) required 0.8 µM.
As for `COc1cc(C(=O)/C=C/c2ccc(O)c(O)c2)cc(OC)c1OC`, the inhibition in assay [6] was found to be 13%. The compound also returned a half-inhibitory concentration (IC50) in assay [1] of 0.016 µM.
As to `COc1ccc(C(=O)/C=C/c2ccc(O)c(O)c2)cc1OC`, the IC50 in assay [1] is 0.018 µM; in assay [4], 140 µM.
Take `CC(C)Oc1ccc(C(=O)/C=C/c2ccc(O)c(O)c2)cc1`: the inhibition in assay [6] stood at 11%. In addition, in assay [1], the IC50 was determined as 0.041 µM.
Consider `COc1ccc(C)cc1C(=O)/C=C/c1ccc(O)c(O)c1`, for which the Inhibition in the assay on Mus musculus amounted to 47%. The figures for the IC50 in assay [1] and in assay [4] were 0.024 µM and 30 µM, respectively.
The matching figures for `Oc1c(Cc2ccccc2)ccc2ccccc12`: 67%, 0.0069 µM and 24 µM.
As to `CCCCOc1ccc(O)c(C(=O)/C=C/c2ccc(O)c(O)c2)c1`, the inhibition in assay [6] came out at 4.2%. For the same compound, the Inhibition in the assay with Mus musculus is given as 33%. In addition, it took 1 µM to reach half-maximal inhibition in assay [1] (IC50).
As for `CN(C)c1ccc(C(=O)/C=C/c2ccc(O)c(O)c2)cc1`, the half-maximal inhibitory concentration (IC50) in assay [1] was 0.0047 µM; in assay [4], 810 µM.
The corresponding values for `CCOc1ccc(OC)c(C(=O)/C=C/c2ccc(O)c(O)c2)c1` are 0.0038 µM and 26 µM.
For the compound `O=C1CCN(c2ccccc2)N1` [PHENIDONE], the Inhibition with Mus musculus is 24.6%. Besides, the IC50 in assay [4] came out at 80 µM.
As for `COc1cc(C(=O)/C=C/c2ccc(O)c(O)c2)ccc1O`, in assay [6], the inhibition was 14%. The compound further gave an IC50 in assay [1] of 0.009 µM.
As to `Cc1ccc(O)c(C(=O)/C=C/c2ccc(O)c(O)c2)c1`, the IC50 in assay [1] turned out to be 0.039 µM; in assay [4], 120 µM.
The corresponding values for `COc1ccc(C(=O)/C=C/c2ccc(O)c(O)c2)c(OC)c1` are 0.01 µM and 160 µM.

The values above are taken from ChEMBL document CHEMBL1127082, “3,4-Dihydroxychalcones as potent 5-lipoxygenase and cyclooxygenase inhibitors” (J Med Chem, 1993).
